This is an account of results in ChEMBL document CHEMBL2346638, “Secondary amines containing one aromatic nitro group: preparation, nitrosation, sustained nitric oxide release, and the synergistic effects of released nitric oxide and an arginase inhibitor on vascular smooth muscle cell proliferation” (Bioorg Med Chem, 2013).

Structures are written as SMILES. Calls of active or inactive are those of the source. The rule behind the calls is not given here.

One series concerns HASMC. The series is described as follows: Antiproliferative activity against HASMC at 1 mM after 96 hrs by MTT assay. The series is classed as functional. Conditions: Homo sapiens. The procedure, abridged: (§1)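 HASMCs at passage six or later were seeded at 3000–3500 cells/well, attached 16–24 h at 37 °C, then serum-starved 24–48 h. iNOS was induced with LPS (50 µg/mL) plus IFN-γ (50 ng/mL) for 6 h at 37 °C. ABH was then given in SMC medium at 1, 10, 100 µM, 1.0 and 5.0 mM over two 48 h feeds. MTT absorbance was read at 570 nm; duplicate determinations.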
In turn, `N[C@@H](CCCCB(O)O)C(=O)O` yielded an inhibition at 1000 µM of 35%.

Tested on in a further series: not listed separately
The series is described as follows: Induction of nitric oxide release in phosphate buffered saline up to 20 days by Griess reagent test. The class given is physicochemical. Also on record: concentration or dose not given beside the values. As to conditions: buffer, 480 h. The procedure, abridged: (§2)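 Nitrosated compound was stirred in 1X PBS at 0.0125 M (0.0250 M NO) at room temperature. Aliquots were taken hourly to 12 h, every 4 h to 24 h, every 8 h to 48 h, then every 24 h. Aliquots were centrifuged and triplicate supernatants mixed with Griess reagent for 5 min. Absorbance at 550 nm was plotted against time.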
A general note: The Griess reaction detects nitrite, a stable product of nitric oxide.
Consider `CCCCCCN(N=O)c1ccc([N+](=O)[O-])c(N(CCCCCC)N=O)c1`, for which the Activity was determined as 2.34%.
Same read-out and setting: to `CCCCCCCCCCN(N=O)c1ccc([N+](=O)[O-])c(N(CCCCCCCCCC)N=O)c1` belongs 3%.
On the same count and under the same terms, the figure for `CCCCCCCCCCN(N=O)c1cccc(N(CCCCCCCCCC)N=O)c1[N+](=O)[O-]` is 2.6%; for `CCCCCCCCCN(N=O)c1ccc([N+](=O)[O-])c(N(CCCCCCCCC)N=O)c1` it is 2.83%.

Tested on in the next series: not listed separately
As to the kind of experiment: Nitrosation of the compound in glacial acetic acid/tetrahydrofuran after 5 to 8 hrs by IR spectroscopy analysis.
Conditions: not given
The series is classed as physicochemical.
For `CCCCCCN(N=O)c1ccc([N+](=O)[O-])c(N(CCCCCC)N=O)c1`, the Activity is recorded as 100%.
The molecule `CCCCCCCCCCN(N=O)c1ccc([N+](=O)[O-])c(N(CCCCCCCCCC)N=O)c1` yielded an Activity of 100%.
`CCCCCCCCCN(N=O)c1ccc([N+](=O)[O-])c(N(CCCCCCCCC)N=O)c1`: the Activity is on record as 100%.

The next series concerns HASMC. The series is described as follows: Antiproliferative activity against HASMC at 20 uM after 96 hrs by MTT assay in presence of S-2-amino-6-boronic acid. The series is classed as functional, cell-based. As to conditions: Homo sapiens. The essentials: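 HASMCs were induced with LPS (50 µg/mL) and IFN-γ (50 ng/mL) for 6 h at 37 °C. Cytokines were removed and cells were treated with 5 mM ABH plus donor (20 µM) in SMC medium for 48 h at 37 °C. A second dose was added, followed by a further 48 h. Readout was MTT absorbance at 570 nm.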
Background: Tetrazolium assays rely on reduction of a dye to a coloured formazan, in cell work by metabolically active cells.
For the molecule `CCCCCCN(N=O)c1ccc([N+](=O)[O-])c(N(CCCCCC)N=O)c1`, the inhibition result is “Active”.

Tested on in the next series: not listed separately
As to the kind of experiment: Half life of the compound. The class given is physicochemical.
Conditions: not given
The essentials:
as §2
In turn, `CCCCCCN(N=O)c1ccc([N+](=O)[O-])c(N(CCCCCC)N=O)c1` showed a half-life of 105 h.
Still for that read-out and setting: to `CCCCCCCCCCN(N=O)c1ccc([N+](=O)[O-])c(N(CCCCCCCCCC)N=O)c1` belongs 60 h; to `CCCCCCCCCCN(N=O)c1cccc(N(CCCCCCCCCC)N=O)c1[N+](=O)[O-]`, 62 h.
With `CCCCCCCCCN(N=O)c1ccc([N+](=O)[O-])c(N(CCCCCCCCC)N=O)c1`, the half-life is 69 h.

A further series has as its system HASMC. The series is described as follows: Antiproliferative activity against HASMC using calcein AM and ethidium homodimer-1 at 20 uM by LIVE/DEAD assay in presence of S-2-amino-6-boronic acid. The series is classed as functional, cell-based. As to conditions: Homo sapiens. The essentials: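 HASMCs in black plates were induced with LPS/IFN-γ for 6 h, then given 20 µM donor plus 5 mM ABH for two 48 h periods. Detached cells were pelleted, washed and returned to their wells. Staining used ethidium homodimer-1 (0.5 µM) and calcein AM (0.25 µM) for 45 min at room temperature. Live cells were read at 495/530 nm and dead cells at 528/645 nm.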
Regarding `CCCCCCN(N=O)c1ccc([N+](=O)[O-])c(N(CCCCCC)N=O)c1`, the inhibition entry was “Active”.

For another series, the system named is HASMC. The series is described as follows: Antiproliferative activity against HASMC using calcein AM and ethidium homodimer-1 at <= 20 uM by LIVE/DEAD assay. The class given is functional, cell-based. As to conditions: Homo sapiens. The essentials:
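HASMCs in black plates were exposed for 96 h to compound at 0.1–20 µM in medium with 1% DMSO. Floating dead cells were pelleted, washed in PBS and returned to their wells. Cells were stained with Eth-1 (0.5 µM) and calcein AM (0.25 µM) for 45 min at room temperature, then read at ex/em 495/530 and 528/645 nm. Triplicate; t-test versus vehicle.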
For the molecule `CCCCCCN(N=O)c1ccc([N+](=O)[O-])c(N(CCCCCC)N=O)c1`, the outcome was Active.
As for `CCCCCCCCCCN(N=O)c1ccc([N+](=O)[O-])c(N(CCCCCCCCCC)N=O)c1`, the result was Active.
Take `CCCCCCCCCN(N=O)c1ccc([N+](=O)[O-])c(N(CCCCCCCCC)N=O)c1`: the outcome was Active.

Tested on in a further series: not listed separately
As to the kind of experiment: Induction of nitric oxide release in phosphate buffered saline up to 20 days by Griess reagent test in presence of glutathione. The series is classed as physicochemical. Conditions: buffer, 480 h. The procedure, abridged:
(§3)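 The same protocol was used in 1X PBS containing 5 mM reduced glutathione: donor at 0.0125 M, room temperature, timed aliquots over about 20 days. Supernatants were mixed with Griess reagent and absorbance read at 550 nm; no new calibration was needed.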
Regarding `CCCCCCN(N=O)c1ccc([N+](=O)[O-])c(N(CCCCCC)N=O)c1`, the Activity was 0.84%.
`CCCCCCCCCCN(N=O)c1cccc(N(CCCCCCCCCC)N=O)c1[N+](=O)[O-]`: the Activity was found to be 1.9%.
As for `CCCCCCCCCN(N=O)c1ccc([N+](=O)[O-])c(N(CCCCCCCCC)N=O)c1`, the Activity was 1.29%.

A further series relates to HASMC. As to the kind of experiment: Antiproliferative activity against HASMC at 5 mM after 96 hrs by MTT assay. The series is classed as functional. Conditions: Homo sapiens. The procedure, abridged:
as §1
Turning to `N[C@@H](CCCCB(O)O)C(=O)O`, the inhibition at 5000 µM was 48%.

The next series deals with HASMC. The series is described as follows: Induction of nitric oxide release in HASMC at 0.001 to 5 mM after 60 mins by DAF-FM DA assay. As to conditions: Homo sapiens.
Take `N[C@@H](CCCCB(O)O)C(=O)O`: the result was Active.

A further series relates to HASMC. As to the kind of experiment: Antiproliferative activity against HASMC at 20 uM after 96 hrs by MTT assay. The class given is functional, Homo sapiens.
Conditions: not given
The procedure, abridged: (§4)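 Serum-starved HASMCs (3000–3500 cells/well) received compound in complete SMC medium (2% FBS) with 1% DMSO at 0.1, 1, 5, 10 or 20 µM for 48 h. Fresh medium was then added and cells grew a further 48 h (96 h total). MTT 4–6 h at 37 °C, solubilized, A570 as % of medium-only control; 1% DMSO vehicle; triplicate; t-test versus vehicle.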
`CCCCCCN(N=O)c1ccc([N+](=O)[O-])c(N(CCCCCC)N=O)c1` had an Activity of 23%.

Tested on in the next series: not listed separately
The series is described as follows: Half life of the compound in presence of glutathione. The series is classed as physicochemical. Conditions: gsh. The procedure, abridged:
as §3
As to `CCCCCCN(N=O)c1ccc([N+](=O)[O-])c(N(CCCCCC)N=O)c1`, the half-life is 126 h.
Turning to `CCCCCCCCCCN(N=O)c1cccc(N(CCCCCCCCCC)N=O)c1[N+](=O)[O-]`, the half-life is 108 h.
In the case of `CCCCCCCCCN(N=O)c1ccc([N+](=O)[O-])c(N(CCCCCCCCC)N=O)c1`, the half-life was 109 h.

The next series has as its system HASMC. The series is described as follows: Induction of nitric oxide release in HASMC at 5 to 20 uM after 60 mins by DAF-FM DA assay. As to conditions: Homo sapiens. The series is classed as functional, cell-based.
In the case of `CCCCCCN(N=O)c1ccc([N+](=O)[O-])c(N(CCCCCC)N=O)c1`, the result was Active.
Consider `CCCCCCCCCCN(N=O)c1ccc([N+](=O)[O-])c(N(CCCCCCCCCC)N=O)c1`, for which the outcome was Active.
The same measure, in the same setting: to `CCCCCCCCCCN(N=O)c1cccc(N(CCCCCCCCCC)N=O)c1[N+](=O)[O-]` belongs “Active”.
The same measure, in the same setting: to `CCCCCCCCCN(N=O)c1ccc([N+](=O)[O-])c(N(CCCCCCCCC)N=O)c1` belongs “Active”.

Tested on in another series: not listed separately
As to the kind of experiment: Nitrosation of the compound in glacial acetic acid/tetrahydrofuran after 5 to 8 hrs by IR spectroscopy analysis in presence of glutathione. The series is classed as physicochemical.
Conditions: not given
For the molecule `CCCCCCN(N=O)c1ccc([N+](=O)[O-])c(N(CCCCCC)N=O)c1`, the Activity turned out to be 100%.
The same measure, in the same setting: to `CCCCCCCCCN(N=O)c1ccc([N+](=O)[O-])c(N(CCCCCCCCC)N=O)c1` belongs 100%.

Tested on in another series: not listed separately
The series is described as follows: Nitrosation of the compound in glacial acetic acid/tetrahydrofuran after 24 to 48 hrs by IR spectroscopy analysis. The class given is physicochemical.
Conditions: not given
In turn, `CCCCCCCCCCN(N=O)c1cccc(N(CCCCCCCCCC)N=O)c1[N+](=O)[O-]` registered an Activity of 100%.

A further series relates to HASMC. As to the kind of experiment: Induction of nitric oxide release in HASMC at 20 uM after 60 mins by DAF-FM DA assay in presence of S-2-amino-6-boronic acid. The class given is functional, cell-based. Conditions: Homo sapiens. The procedure, abridged:
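After LPS/IFN-γ induction (6 h), HASMCs were treated with 20 µM donor plus 5 mM ABH over 96 h. Cells were then loaded with DAF-FM DA (10 µM) for 60 min at room temperature in the dark, washed three times, left to de-esterify, and read at ex/em 495/515 nm.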
Consider `CCCCCCN(N=O)c1ccc([N+](=O)[O-])c(N(CCCCCC)N=O)c1`, for which the outcome was Active.

Tested on in the next series: not listed separately
As to the kind of experiment: Nitrosation of the compound in glacial acetic acid/tetrahydrofuran after 24 to 48 hrs by IR spectroscopy analysis in presence of glutathione. The series is classed as physicochemical.
Conditions: not given
In the case of `CCCCCCCCCCN(N=O)c1cccc(N(CCCCCCCCCC)N=O)c1[N+](=O)[O-]`, the Activity amounted to 100%.

The next series relates to HASMC. The series is described as follows: Antiproliferative activity against HASMC at <= 20 uM after 96 hrs by MTT assay. The class given is functional, cell-based. Conditions: Homo sapiens. The procedure, abridged: as §4
For the molecule `CCCCCCN(N=O)c1ccc([N+](=O)[O-])c(N(CCCCCC)N=O)c1`, the outcome was Active.
The same measure, in the same setting: to `CCCCCCCCCCN(N=O)c1ccc([N+](=O)[O-])c(N(CCCCCCCCCC)N=O)c1` belongs “Active”; to `CCCCCCCCCN(N=O)c1ccc([N+](=O)[O-])c(N(CCCCCCCCC)N=O)c1`, “Active”.

One may read the inhibition as the change of the read-out against control, counted positive when it falls. What is called half-life is how long it takes for the measured level to halve.
